Measured values reported in ChEMBL document CHEMBL1159071, “Discovery of 4-(5-methyloxazolo[4,5-b]pyridin-2-yl)-1,4-diazabicyclo[3.2.2]nonane (CP-810,123), a novel alpha 7 nicotinic acetylcholine receptor agonist for the treatment of cognitive disorders in schizophrenia: synthesis, SAR development, and in vivo efficacy in cognition models” (J Med Chem, 2010).

How the values were obtained:
[1] = target: Neuronal acetylcholine receptor subunit alpha-7 (Rattus norvegicus, UniProt Q05941); assay: Displacement of [125I]BTX from rat alpha7 nicotinic acetylcholine receptor expressed in GH4C1 cells; type: cell-based, GH4-C1
Method in brief: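 GH4C1 membranes (20 mM HEPES, 118 mM NaCl, 4.5 mM KCl, 2.5 mM CaCl2, 1.2 mM MgSO4, pH 7.5) incubated 2 h at 37 °C with [125I]α-bungarotoxin 0.4 nM final. Nonspecific binding with 1 μM methyllycaconitine; filtration onto PEI-treated GF/B filters. Ki = IC50/(1+[L]/KD); six-point curves in triplicate; geometric mean with 95% CI.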

[2] = target: T1, 5-hydroxytryptamine receptor 3A (Homo sapiens, UniProt P46098); assay: […] at human 5HT3 receptor expressed in human skin epithelial cells assessed as stimulation of calcium flux by FLIPR assay; type: functional, cell-based, Epithelial cell
T1 sequence (P46098 whole entry): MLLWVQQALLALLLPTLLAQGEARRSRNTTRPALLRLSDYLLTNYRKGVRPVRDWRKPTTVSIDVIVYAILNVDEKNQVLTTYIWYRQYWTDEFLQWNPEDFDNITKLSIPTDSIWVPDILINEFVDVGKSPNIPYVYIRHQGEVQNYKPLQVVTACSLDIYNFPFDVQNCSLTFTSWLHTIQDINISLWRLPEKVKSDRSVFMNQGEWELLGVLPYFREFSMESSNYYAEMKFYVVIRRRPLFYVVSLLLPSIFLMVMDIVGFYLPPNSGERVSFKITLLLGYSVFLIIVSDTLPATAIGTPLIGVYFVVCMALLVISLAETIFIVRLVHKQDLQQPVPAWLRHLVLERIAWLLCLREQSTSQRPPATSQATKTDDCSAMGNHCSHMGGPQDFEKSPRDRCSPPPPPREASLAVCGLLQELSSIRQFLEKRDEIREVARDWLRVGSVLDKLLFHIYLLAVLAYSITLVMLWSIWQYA
Method in brief: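 Human 5-HT3A stably in human skin epithelial cells, plated 15 000 cells/well 2 days ahead; loaded 1 h at 37 °C with Fluo-4 (8 μM final), washed into HBSS with 20 mM Tris-HEPES, 1 μM atropine, 4 mM Ca2+, pH 7.4. Compound added 2 min, then 5-HT challenge (250 nM final) 2 min; FLIPR calcium read.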

CHO = assay: Toxicity in CHO cells assessed as induction of DNA fragments by in vitro micronucleus assay; type: cell-based, Cricetulus griseus; conditions: chinese hamster
[3] = target: Voltage-gated inwardly rectifying potassium channel KCNH2 (Homo sapiens, UniProt Q12809)
[4] = Agonist activity at human alpha7 nAChR/mouse 5HT3 chimeric receptor expressed in SH-EP1 cells assessed as increase in intracellular calcium level; type: functional, cell-based
Method in brief: (§1)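 α7-5HT3 chimera stably in SH-EP1 cells grown to confluence; loaded with Calcium Green 1 AM (2 μM final) 60 min at 37 °C. Compound added directly; calcium rise read by FLIPR (excitation 488 nm, emission >525 nm).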

[5] = Agonist activity at human alpha7 nAChR/mouse 5HT3 chimeric receptor expressed in SH-EP1 cells assessed as increase in intracellular calcium level relative to 100 uM nicotine; type: functional; method in brief: as §1
[6] = target: T2, 5-hydroxytryptamine receptor 3A (Mus musculus, UniProt P23979); assay: Displacement of [3H]LY278584 from mouse 5HT3 receptor expressed in HEK293 cells; type: cell-based
T2 sequence (P23979 whole entry): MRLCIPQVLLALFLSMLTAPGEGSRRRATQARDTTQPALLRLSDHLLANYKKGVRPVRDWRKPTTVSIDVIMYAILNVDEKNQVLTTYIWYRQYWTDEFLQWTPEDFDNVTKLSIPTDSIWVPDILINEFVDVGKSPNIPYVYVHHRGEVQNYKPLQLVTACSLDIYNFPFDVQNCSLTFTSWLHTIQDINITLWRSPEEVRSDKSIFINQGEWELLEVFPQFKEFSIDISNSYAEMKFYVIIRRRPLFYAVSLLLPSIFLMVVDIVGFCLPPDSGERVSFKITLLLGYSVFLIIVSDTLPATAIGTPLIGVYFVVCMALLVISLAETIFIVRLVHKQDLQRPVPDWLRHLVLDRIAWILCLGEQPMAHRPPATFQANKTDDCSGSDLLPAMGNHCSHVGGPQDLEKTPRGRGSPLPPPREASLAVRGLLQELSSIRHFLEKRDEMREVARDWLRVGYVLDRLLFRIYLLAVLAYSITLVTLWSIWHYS
Method in brief: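 Mouse 5-HT3A in HEK293 cell homogenate, 20 mM Tris-HCl pH 7.4 with 154 mM NaCl. [3H]LY278584 1 nM final; nonspecific binding with 10 μM ICS205-930; 60 min at 37 °C, then filtration onto PEI-soaked GF/B. Ki by Cheng-Prusoff; mean of three six-point curves in triplicate in one assay; tropisetron standard.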

[7] = target: Neuronal acetylcholine receptor subunit alpha-7 (Rattus norvegicus) (UniProt Q05941); assay: Agonist activity at rat alpha7 nicotinic acetylcholine receptor expressed in Xenopus oocytes assessed as stimulation of channel currents at 32 uM at holding potential of -60/-90 mV by electrophysiology method relative to 50 uM nicotine; type: functional, cell-based; conditions: Oocyte
Method in brief: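 Xenopus oocytes defolliculated with collagenase (1.3 mg/mL, 3 h), injected with 10-50 ng rat α7 cRNA, kept in Barth's saline up to 2 weeks. Voltage clamp at -60 or -90 mV; current evoked by compound at 32 μM given as % of the 50 μM nicotine response (set to 100%).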

Neuronal acetylcholine receptor subunit alpha-7, sequence (Q05941 whole entry): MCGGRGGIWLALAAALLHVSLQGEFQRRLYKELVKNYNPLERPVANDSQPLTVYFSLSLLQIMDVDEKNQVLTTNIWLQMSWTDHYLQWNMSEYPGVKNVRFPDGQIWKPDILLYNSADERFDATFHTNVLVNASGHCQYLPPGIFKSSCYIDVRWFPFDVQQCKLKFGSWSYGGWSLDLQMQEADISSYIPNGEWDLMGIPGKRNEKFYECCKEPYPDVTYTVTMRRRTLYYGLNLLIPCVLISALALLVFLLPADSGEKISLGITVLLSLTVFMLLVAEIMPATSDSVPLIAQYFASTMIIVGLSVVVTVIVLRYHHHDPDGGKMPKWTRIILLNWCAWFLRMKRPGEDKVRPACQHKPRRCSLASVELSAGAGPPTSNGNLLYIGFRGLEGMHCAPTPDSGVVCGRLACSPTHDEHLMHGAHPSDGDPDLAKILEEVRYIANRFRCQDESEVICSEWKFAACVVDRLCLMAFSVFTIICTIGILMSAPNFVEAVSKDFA
Neuronal acetylcholine receptor subunit alpha-7 (Rattus norvegicus), sequence (Q05941 whole entry): as above
Voltage-gated inwardly rectifying potassium channel KCNH2, sequence (Q12809 whole entry): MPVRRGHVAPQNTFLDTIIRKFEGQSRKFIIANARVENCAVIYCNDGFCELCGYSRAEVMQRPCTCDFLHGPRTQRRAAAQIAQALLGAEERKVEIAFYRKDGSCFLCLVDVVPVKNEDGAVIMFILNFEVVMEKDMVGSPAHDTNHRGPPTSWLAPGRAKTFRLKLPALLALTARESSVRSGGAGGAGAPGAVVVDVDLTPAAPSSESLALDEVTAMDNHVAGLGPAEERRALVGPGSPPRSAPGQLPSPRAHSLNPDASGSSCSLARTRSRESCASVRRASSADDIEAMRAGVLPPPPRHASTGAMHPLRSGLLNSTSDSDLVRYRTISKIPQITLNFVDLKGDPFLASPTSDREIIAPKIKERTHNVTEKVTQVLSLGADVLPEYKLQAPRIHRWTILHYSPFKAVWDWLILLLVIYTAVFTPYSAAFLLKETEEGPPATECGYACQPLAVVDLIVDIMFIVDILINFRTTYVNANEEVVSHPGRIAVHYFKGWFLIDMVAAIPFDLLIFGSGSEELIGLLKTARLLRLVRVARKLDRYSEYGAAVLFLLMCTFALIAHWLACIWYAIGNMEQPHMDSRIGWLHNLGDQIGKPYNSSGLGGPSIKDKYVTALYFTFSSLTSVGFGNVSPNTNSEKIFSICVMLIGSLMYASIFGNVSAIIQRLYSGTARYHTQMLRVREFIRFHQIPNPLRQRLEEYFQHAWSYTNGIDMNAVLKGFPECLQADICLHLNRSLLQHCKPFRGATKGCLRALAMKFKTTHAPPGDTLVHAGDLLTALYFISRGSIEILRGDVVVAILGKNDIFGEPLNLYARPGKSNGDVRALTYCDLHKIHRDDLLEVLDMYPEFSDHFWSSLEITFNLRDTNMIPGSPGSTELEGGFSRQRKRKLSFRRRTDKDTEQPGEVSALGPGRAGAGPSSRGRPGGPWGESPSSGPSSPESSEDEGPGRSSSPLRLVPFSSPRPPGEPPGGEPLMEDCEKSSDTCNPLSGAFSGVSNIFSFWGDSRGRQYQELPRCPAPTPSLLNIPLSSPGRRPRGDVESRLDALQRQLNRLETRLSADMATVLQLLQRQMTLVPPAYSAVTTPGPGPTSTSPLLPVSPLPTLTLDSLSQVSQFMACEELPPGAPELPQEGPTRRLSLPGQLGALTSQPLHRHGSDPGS

Compound	Ki [1] [nM]	IC50 [2] [nM]	Activity (CHO)	IC50 [3] [nM]	EC50 [4] [nM]	Efficacy [5] [%]	Ki [6] [nM]	Activity [7] [%]
Fc1ccccc1-c1ccc2oc(N3CCN4CCC3CC4)nc2n1	3.45	> 7310	Non-toxic	2800	160	73	> 3770	–
Cc1nc2nc(N3CCN4CCC3CC4)oc2cc1Cl	3.19	70	Non-toxic	16200	160	58	244	–
c1cc2nc(N3CCN4CCC3CC4)oc2cn1	309	–	–	–	–	–	162	186
CCc1ccc2oc(N3CCN4CCC3CC4)nc2n1	18.7	3310	Non-toxic	–	100	34	> 5260	–
Clc1cnc2oc(N3CCN4CCC3CC4)nc2c1	2.59	–	–	–	227	62	–	–
N#Cc1cnc2nc(N3CCN4CCC3CC4)oc2c1	6.2	–	–	–	510	58	> 5290	–
c1ccc(Oc2cnc3nc(N4CCN5CCC4CC5)oc3c2)cc1	4.16	–	–	–	620	75	1960	–
Cc1ccc2nc(N3CCN4CCC3CC4)oc2n1	88.6	–	–	–	1200	59	126	–
c1ccc(Oc2ccc3oc(N4CCN5CCC4CC5)nc3n2)cc1	17.3	–	–	–	380	63	6830	–
CCC(C)c1cnc2nc(N3CCN4CCC3CC4)oc2c1 (stereo unspecified)	> 1000	–	–	–	–	–	–	–
c1ccc(-c2cnc3oc(N4CCN5CCC4CC5)nc3c2)cc1	2.31	–	–	–	264	69	3670	–
O=C(Oc1ccccc1)N1CCN2CCC1CC2	–	–	–	–	–	–	3990	–
c1ccc2oc(N3CCN4CCC3CC4)nc2c1	22.5	–	–	–	–	–	13	183
c1cncc(-c2cnc3nc(N4CCN5CCC4CC5)oc3c2)c1	119	–	–	–	430	70	> 5350	–
Brc1ccc2oc(N3CCN4CCC3CC4)nc2c1	2.15	–	–	–	–	–	< 17	78
Cc1ccc2oc(N3CCN4CCC3CC4)nc2c1	33.6	–	–	–	–	–	3.4	287
COc1ccc2oc(N3CCN4CCC3CC4)nc2n1	24.9	–	–	–	1000	56	141	–

Compound	Ki [1] [nM]	IC50 [2] [nM]	Activity (CHO)	IC50 [3] [nM]	EC50 [4] [nM]	Efficacy [5] [%]	Ki [6] [nM]	Activity [7] [%]
c1cc2oc(N3CCN4CCC3CC4)nc2nc1N1CCCCC1	67.1	–	–	–	1900	30	1140	–
c1cc2oc(N3CCN4CCC3CC4)nc2nc1C1CCCC1	5.3	–	–	–	525	54	> 5290	–
c1cc2oc(N3CCN4CCC3CC4)nc2cn1	312	–	–	–	–	–	2120	156
c1cnc2nc(N3CCN4CCC3CC4)oc2c1	30.3	–	–	–	–	–	579	220
Cc1nc2nc(N3CCN4CCC3CC4)oc2cc1F	15.3	–	–	–	2100	36	547	–
c1ccc(-c2cnc3nc(N4CCN5CCC4CC5)oc3c2)cc1	7.04	–	–	–	320	71	2120	–
CC(C)c1ccc2oc(N3CCN4CCC3CC4)nc2n1	9.05	–	–	–	580	68	> 5290	–
Cc1cnc2nc(N3CCN4CCC3CC4)oc2c1	6.66	–	–	–	1020	55	3390	–
Fc1ccc2oc(N3CCN4CCC3CC4)nc2c1	20.7	–	–	–	–	–	3.9	315
Clc1cnc2nc(N3CCN4CCC3CC4)oc2c1	1	484	–	–	160	83	1370	–
Clc1ccc2oc(N3CCN4CCC3CC4)nc2c1	1.92	–	–	–	–	–	1.2	122
c1ncc(-c2cnc3nc(N4CCN5CCC4CC5)oc3c2)cn1	60	–	–	–	–	–	> 7140	–
c1cc(-c2cnc3nc(N4CCN5CCC4CC5)oc3c2)n[nH]1	23	–	–	–	390	68	> 5260	–
c1cc2oc(N3CCN4CCC3CC4)nc2nc1N1CCCC1	1.91	–	–	–	470	67	6340	–
CCc1cnc2nc(N3CCN4CCC3CC4)oc2c1	22.5	–	–	–	300	53	> 5260	–
Cc1ccc2nc(N3CCN4CCC3CC4)oc2c1	17.9	–	–	–	–	–	< 17	197
c1cnc2oc(N3CCN4CCC3CC4)nc2c1	40.6	–	–	–	–	–	92	182
